According to ChEMBL document CHEMBL1136994, “Substitution of arginine with proline and proline derivatives in melanocyte-stimulating hormones leads to selectivity for human melanocortin 4 receptor” (J Med Chem, 2009):
pEC50, pIC50: −log10 of the molar value.

Columns and labels:
[1] = molecular target: T1, Melanocyte-stimulating hormone receptor (Homo sapiens, UniProt Q01726); experiment: biochemical; type: cell-based, HEK293
[2] = molecular target: T1, Melanocyte-stimulating hormone receptor; type: functional, cell-based, HEK293
[3] = molecular target: T1, Melanocyte-stimulating hormone receptor; experiment: Displacement of [125I][Nle4,Dphe7]-alpha-MSH from human MC1R expressed in HEK293 cells at 10 uM; type: cell-based
Method in brief: (§1)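 Stably transfected HEK293 cells for each hMCR were seeded 48 h ahead at 100 000 cells/well. Buffer was MEM with 25 mM HEPES pH 7.4, 0.2% BSA, 1 mM 1,10-phenanthroline, leupeptin and bacitracin. […] After washing, cells were lysed in NaOH/Triton and counted by γ counter. Binding was scored at 10^-5 M.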

[4] = molecular target: T2, Melanocortin receptor 4 (Homo sapiens, UniProt P32245); experiment: biochemical; type: cell-based, HEK293
T2 sequence (P32245 whole entry): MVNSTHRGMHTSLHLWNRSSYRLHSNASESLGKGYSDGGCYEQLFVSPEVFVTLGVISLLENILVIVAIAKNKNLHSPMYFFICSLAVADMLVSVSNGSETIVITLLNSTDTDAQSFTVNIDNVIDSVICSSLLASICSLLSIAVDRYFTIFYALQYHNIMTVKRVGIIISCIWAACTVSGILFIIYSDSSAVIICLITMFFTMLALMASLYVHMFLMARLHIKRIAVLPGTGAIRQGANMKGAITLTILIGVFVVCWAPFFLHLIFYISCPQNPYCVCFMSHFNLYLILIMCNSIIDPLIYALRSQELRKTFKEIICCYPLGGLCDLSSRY

[5] = molecular target: T3, Melanocortin receptor 3 (Homo sapiens, UniProt P41968); type: functional, cell-based, HEK293
T3 sequence (P41968 whole entry): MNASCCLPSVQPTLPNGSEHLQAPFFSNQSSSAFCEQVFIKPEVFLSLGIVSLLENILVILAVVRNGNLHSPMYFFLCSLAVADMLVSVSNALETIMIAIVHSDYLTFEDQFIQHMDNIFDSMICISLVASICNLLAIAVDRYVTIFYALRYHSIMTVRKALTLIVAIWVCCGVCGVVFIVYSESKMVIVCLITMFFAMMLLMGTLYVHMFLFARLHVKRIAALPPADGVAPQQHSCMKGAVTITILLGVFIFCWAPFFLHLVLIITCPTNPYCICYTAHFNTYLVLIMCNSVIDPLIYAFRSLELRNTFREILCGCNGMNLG

[6] = molecular target: T2, Melanocortin receptor 4; type: functional, cell-based, HEK293
[7] = molecular target: T3, Melanocortin receptor 3; experiment: biochemical; type: cell-based, HEK293
[8] = molecular target: T4, Melanocortin receptor 5 (Homo sapiens, UniProt P33032); experiment: biochemical; type: cell-based, HEK293
T4 sequence (P33032 whole entry): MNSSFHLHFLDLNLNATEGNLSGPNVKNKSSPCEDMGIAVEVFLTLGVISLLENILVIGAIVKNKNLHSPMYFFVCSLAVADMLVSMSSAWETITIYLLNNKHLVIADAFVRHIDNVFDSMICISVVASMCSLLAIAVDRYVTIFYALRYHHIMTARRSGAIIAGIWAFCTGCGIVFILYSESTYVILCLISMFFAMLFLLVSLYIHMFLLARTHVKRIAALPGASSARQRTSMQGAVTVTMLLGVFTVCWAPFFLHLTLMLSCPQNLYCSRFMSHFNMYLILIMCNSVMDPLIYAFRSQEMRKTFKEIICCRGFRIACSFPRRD

[9] = molecular target: T4, Melanocortin receptor 5; type: functional, cell-based, HEK293
[10] = molecular target: T2, Melanocortin receptor 4; experiment: Displacement of [125I][Nle4,Dphe7]-alpha-MSH from human MC4R expressed in HEK293 cells at 10 uM; type: cell-based
Method in brief: as §1

[11] = molecular target: T4, Melanocortin receptor 5; experiment: Displacement of [125I][Nle4,Dphe7]-alpha-MSH from human MC5R expressed in HEK293 cells at 10 uM; type: cell-based
[12] = molecular target: T3, Melanocortin receptor 3; experiment: Displacement of [125I][Nle4,Dphe7]-alpha-MSH from human MC3R expressed in HEK293 cells at 10 uM; type: cell-based

T1 sequence (Q01726 whole entry): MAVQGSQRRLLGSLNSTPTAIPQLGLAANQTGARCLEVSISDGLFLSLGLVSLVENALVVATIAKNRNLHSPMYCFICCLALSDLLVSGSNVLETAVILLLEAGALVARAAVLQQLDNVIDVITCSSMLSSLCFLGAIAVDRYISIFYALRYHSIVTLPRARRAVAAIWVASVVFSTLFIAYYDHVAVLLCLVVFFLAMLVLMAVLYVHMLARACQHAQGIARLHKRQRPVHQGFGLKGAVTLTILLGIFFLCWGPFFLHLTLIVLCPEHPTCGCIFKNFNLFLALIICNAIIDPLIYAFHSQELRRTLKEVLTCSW

| SMILES | pIC50 [1] | pEC50 [2] | pIC50 [4] | pEC50 [6] | IC50 [11] | IC50 [12] | also measured |
| --- | --- | --- | --- | --- | --- | --- | --- |
| CCCC[C@H](NC(C)=O)C(=O)N[C@H]1CC(=O)NCCCC[C@@H](C(N)=O)NC(=O)[C@H](Cc2c[nH]c3ccccc23)NC(=O)[C@@H]2C[C@H](NC(=N)N)CN2C(=O)[C@@H](Cc2ccccc2)NC(=O)[C@H](Cc2cnc[nH]2)NC1=O | – | – | – | – | – | – | IC50 [3]: Not Active |
| CCCC[C@H](NC(C)=O)C(=O)N[C@H]1CC(=O)NCCCC[C@@H](C(N)=O)NC(=O)[C@H](Cc2c[nH]c3ccccc23)NC(=O)[C@@H]2CCCN2C(=O)[C@@H](Cc2ccccc2)NC(=O)[C@H](Cc2cnc[nH]2)NC1=O | < 5.32 | < 6.00 | – | – | – | – | – |
| CCCC[C@H](NC(C)=O)C(=O)N[C@H]1CC(=O)NCCCC[C@@H](C(N)=O)NC(=O)[C@H](Cc2c[nH]c3ccccc23)NC(=O)[C@@H]2C[C@H](N=C(N)N)CN2C(=O)[C@@H](Cc2ccc3ccccc3c2)NC(=O)[C@H](Cc2cnc[nH]2)NC1=O | < 5.52 | – | – | – | – | – | – |
| CCCC[C@H](NC(=O)[C@@H](NC(=O)[C@H](Cc1ccc(O)cc1)NC(C)=O)C(C)C)C(=O)NCC(=O)N[C@@H](Cc1cnc[nH]1)C(=O)N[C@H](Cc1ccccc1)C(=O)N1C[C@H](NC(=N)N)C[C@H]1C(=O)N[C@@H](Cc1c[nH]c2ccccc12)C(=O)N[C@@H](CC(=O)O)C(=O)N[C@@H](CCCNC(=N)N)C(=O)N[C@@H](Cc1ccccc1)C(=O)NCC(N)=O | 6.08 | 5.85 | – | – | Not Active | Not Active | IC50 [10]: Not Active |
| CCCC[C@H](NC(C)=O)C(=O)N[C@H]1CC(=O)NCCCC[C@@H](C(N)=O)NC(=O)[C@H](Cc2c[nH]c3ccccc23)NC(=O)[C@H](CCCN=C(N)N)NC(=O)[C@@H](Cc2ccccc2)NC(=O)[C@@H]2C[C@H](N=C(N)N)CN2C1=O | – | 5.57 | 8.24 | 7.39 | – | – | pEC50 [5]: 5.60; pIC50 [7]: 8.55; pEC50 [9]: 7.68 |
| CCCC[C@H](NC(=O)[C@@H](NC(=O)[C@H](Cc1ccc(O)cc1)NC(C)=O)C(C)C)C(=O)NCC(=O)N[C@@H](Cc1cnc[nH]1)C(=O)N[C@H](Cc1ccccc1)C(=O)N1C[C@@H](NC(=N)N)C[C@H]1C(=O)N[C@@H](Cc1c[nH]c2ccccc12)C(=O)N[C@@H](CC(=O)O)C(=O)N[C@@H](CCCNC(=N)N)C(=O)N[C@@H](Cc1ccccc1)C(=O)NCC(N)=O | 6.00 | < 5.30 | – | – | Not Active | Not Active | IC50 [10]: Not Active |

Continued, in another order:

| pIC50 [1] | pEC50 [2] | pIC50 [4] | pEC50 [6] | IC50 [11] | IC50 [12] | SMILES | also measured |
| --- | --- | --- | --- | --- | --- | --- | --- |
| 6.22 | 6.80 | – | – | – | – | CCCC[C@H](NC(C)=O)C(=O)N[C@H]1CC(=O)NCCCC[C@@H](C(N)=O)NC(=O)[C@H](Cc2c[nH]c3ccccc23)NC(=O)[C@@H]2CCCN2C(=O)[C@@H](Cc2ccc3ccccc3c2)NC(=O)[C@H](Cc2cnc[nH]2)NC1=O | – |
| 8.57 | 6.09 | 9.22 | 5.46 | – | – | CCCC[C@H](NC(C)=O)C(=O)N[C@H]1CC(=O)NCCCC[C@@H](C(N)=O)NC(=O)[C@H](Cc2c[nH]c3ccccc23)NC(=O)[C@H](CCCN=C(N)N)NC(=O)[C@@H](Cc2ccccc2)NC(=O)[C@@H]2C[C@@H](N=C(N)N)CN2C1=O | pEC50 [5]: 7.85; pIC50 [7]: 9.00; pIC50 [8]: 8.60; pEC50 [9]: 8.80 |
| 6.40 | 4.72 | – | – | – | – | CCCC[C@H](NC(C)=O)C(=O)N[C@H]1CC(=O)NCCCC[C@@H](C(N)=O)NC(=O)[C@H](Cc2c[nH]c3ccccc23)NC(=O)[C@@H]2C[C@@H](NC(=N)N)CN2C(=O)[C@@H](Cc2ccc3ccccc3c2)NC(=O)[C@H](Cc2cnc[nH]2)NC1=O | – |
| 6.72 | 6.92 | 6.57 | 6.68 | Not Active | Not Active | CCCC[C@H](NC(=O)[C@@H](NC(=O)[C@H](Cc1ccc(O)cc1)NC(C)=O)C(C)C)C(=O)NCC(=O)N[C@@H](Cc1cnc[nH]1)C(=O)N[C@H](Cc1ccccc1)C(=O)N1CCC[C@H]1C(=O)N[C@@H](Cc1c[nH]c2ccccc12)C(=O)N[C@@H](CC(=O)O)C(=O)N[C@@H](CCCNC(=N)N)C(=O)N[C@@H](Cc1ccccc1)C(=O)NCC(N)=O | – |
